Test results reported in ChEMBL document CHEMBL1122318, “Aporphines. 50. Kinetics of solvolysis of N-(2-chloroethyl)norapomorphine, an irreversible dopamine receptor antagonist” (J Med Chem, 1983).
Where “and” joins values, the source holds several entries; their conditions need not be identical. Identical values can stand only once.

Assays:
Format in all cases: ADME
[1] = Half-life period at pH 8.00(in 0.1 M […]).; settings: 0.1 M […] buffer
[2] = Half-life period at pH 7.50(in 0.1 M […]).; settings: 0.1 M […] buffer, pH 7.5
[3] = Half-life period at pH 5.80(in 0.1 M acetate).; settings: 0.1 M acetate buffer, pH 5.8
Method in brief: (§1)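 Buffers were 0.1 M sodium acetate titrated with 0.1 M acetic acid below pH 6.0, and NaH2PO4–Na2HPO4 (100 mM) at pH 6.0–8.0. Remaining NCA was quantified from peak heights against a 100–900 ng standard curve. First-order kobsd came from log[NCA] versus time over at least two half-lives.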

[4] = Apparent rate of cyclization (kobsd) value at pH 6.75(in 0.1 M phosphate).; method in brief: as §1
[5] = Half-life period at pH 6.50(in 0.1 M […]).; settings: 0.1 M […] buffer, pH 6.5
[6] = Half-life period at pH 5.60(in 0.1 M acetate).; settings: 0.1 M acetate buffer, pH 5.6; method in brief: as §1
[7] = Apparent rate of cyclization (kobsd) value at pH 6.00(in 0.1 M phosphate).; method in brief: as §1
[8] = Apparent rate of cyclization (kobsd) value at pH 5.80(in 0.1 M acetate).; settings: pH 5.8; method in brief: as §1
[9] = Half-life period at pH 7.00(in 0.1 M […]).
[10] = Apparent rate of cyclization (kobsd) value at pH 6.25(in 0.1 M phosphate).; method in brief: as §1
[11] = Apparent rate of cyclization (kobsd) value at pH 5.40(in 0.1 M acetate).; settings: pH 5.4; method in brief: as §1
[12] = Half-life period at pH 6.25(in 0.1 M […]).; settings: 0.1 M […] buffer
[13] = Half-life period at pH 6.75(in 0.1 M […]).; settings: 0.1 M […] buffer
[14] = Half-life period at pH 6.00(in 0.1 M […]).; settings: 0.1 M acetate buffer
[15] = Half-life period at pH 5.40(in 0.1 M acetate).; settings: 0.1 M acetate buffer, pH 5.4; method in brief: as §1
[16] = Apparent rate of cyclization (kobsd) value at pH 6.50(in 0.1 M phosphate).; settings: pH 6.5; method in brief: as §1
[17] = Apparent rate of cyclization (kobsd) value at pH 5.60(in 0.1 M acetate).; settings: pH 5.6; method in brief: as §1
[18] = Apparent rate of cyclization (kobsd) value at pH 7.00(in 0.1 M […]).
[19] = Apparent rate of cyclization (kobsd) value at pH 8.00(in 0.1 M […]).

## Oc1ccc2c(c1O)-c1cccc3c1[C@@H](C2)N(CCCl)CC3
[1]
  half-life: 22 min
[2]
  half-life: 24 min
[3]
  half-life: 107 min
[4]
  k obs: 212 min⁻¹
[5]
  half-life: 39 min
[6]
  half-life: 141 min
[7]
  k obs: 97 min⁻¹
[8]
  k obs: 65 min⁻¹
[9]
  T1/2: 28 min
[9]; 0.1 M acetate buffer
  half-life: 29 min
[10]
  k obs: 152 min⁻¹
[11]
  k obs: 36 min⁻¹
[12]
  half-life: 45 min
[13]
  half-life: 33 min
[14]
  half-life: 71 min
[15]
  half-life: 192 min
[16]
  k obs: 175 min⁻¹
[17]
  k obs: 49 min⁻¹
[18]
  k obs: 243 min⁻¹ and 252 min⁻¹
[19]
  k obs: 308 min⁻¹
